Assay results: ChEMBL document CHEMBL4699614, “Design, synthesis and biological evaluation of novel osthole-based derivatives as potential neuroprotective agents” (Bioorg Med Chem Lett, 2020)
pEC50: −log10 of the molar value. Calls of active or inactive are those of the source.

Key:
SH-SY5Y [1] = assay: Neuroprotection against H202-induced toxicity in human SH-SY5Y cells assessed as cytoprotection by MTT assay; format: functional, cell-based
Summary of the method: (§1)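 SH-SY5Y cells were exposed to H2O2 or to oxygen glucose deprivation (OGD) cytotoxicity. EC50 was defined as the concentration giving 50% protective effect relative to the control group. Values are averages of three independent experiments, given as mean ± SEM.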

SH-SY5Y [2] = assay: Neuroprotection against oxygen-glucose deprivation-induced toxicity in human SH-SY5Y cells assessed as cytoprotection by MTT assay; format: functional, cell-based; summary of the method: as §1
RAW264.7 = assay: Inhibition of LPS-induced NO production in mouse RAW264.7 cells assessed as NO production activity at 10 uM by Griess reagent based assay; format: functional
SH-SY5Y [3] = assay: Neuroprotective activity against human SH-SY5Y cells assessed as Abeta42-induced cytotoxicity at 10 uM by MTT assay; format: functional
SH-SY5Y [4] = assay: Neuroprotection against H202-induced oxidative stress in human SH-SY5Y cells assessed as increase in cell viability at 10 uM by MTT assay; format: functional
Summary of the method: (§2)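 SH-SY5Y cells were given one of two insults: H2O2-induced oxidative stress, with cell viability read by MTT, or oxygen glucose deprivation (OGD)-induced cell damage. Compounds were tested at 10 µM, and the result is expressed as percent neuroprotection.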

SH-SY5Y [5] = assay: Neuroprotective activity against oxygen-glucose deprivation-induced toxicity in human SH-SY5Y cells assessed as increase in cell viability at 10 uM by MTT assay; format: functional; summary of the method: as §2
SH-SY5Y [6] = assay: Neuroprotective activity against human SH-SY5Y cells assessed as Abeta42-induced cytotoxicity at 1 uM by MTT assay; format: functional
SH-SY5Y [7] = assay: Neuroprotection against H202-induced oxidative stress in human SH-SY5Y cells assessed as increase in cell viability at 1 mM by MTT assay; format: functional
SH-SY5Y [8] = assay: Neuroprotective activity against oxygen-glucose deprivation-induced toxicity in human SH-SY5Y cells assessed as increase in cell viability at 1 mM by MTT assay; format: functional
SH-SY5Y [9] = assay: Neuroprotective activity against human SH-SY5Y cells assessed as Abeta42-induced cytotoxicity at 30 uM by MTT assay; format: functional

Row | Compound | pEC50 (SH-SY5Y [1]) | pEC50 (SH-SY5Y [2]) | Residual NO production (RAW264.7) [%] | Activity (SH-SY5Y [4]) [%] | Activity (SH-SY5Y [5]) [%] | other results
1 | CC(C)=CCc1c(OCC(=O)N2CCN(C(=O)OC(C)(C)C)CC2)ccc2ccc(=O)oc12 | 4.99 | 5.49 | 62.8 | 45.7 | 64.6 | inhibition at 10 µM (SH-SY5Y [3]): 61.4%; inhibition at 1 µM (SH-SY5Y [6]): 55.2%
2 | CC(C)=CCc1c(OCC(=O)Nc2ccc(N3CCCC3)cn2)ccc2ccc(=O)oc12 |  |  |  | 45.2 | 58.2 | 
3 | CC(C)=CCc1c(OCC(=O)Nc2ccc(N3CCCCC3)cc2)ccc2ccc(=O)oc12 |  |  |  | 12.5 |  | 
4 | CC(C)=CCc1c(OCC(=O)N2CCOCC2)ccc2ccc(=O)oc12 | 4.56 | < 4.00 | 74.1 | 31.5 | 23.2 | 
5 | CC(C)=CCc1c(OCC(=O)Nc2ccc(N3CCCC3)cc2)ccc2ccc(=O)oc12 | 4.92 | 5.25 | 50.4 | 47.7 | 63.4 | inhibition at 10 µM (SH-SY5Y [3]): 46.3%; inhibition at 1 µM (SH-SY5Y [6]): 47.8%
6 | COc1ccc(CNC(=O)Oc2ccc3ccc(=O)oc3c2CC=C(C)C)cc1 | < 4.00 | 4.63 | 77.4 | 28.7 | 35 | 
7 | CC(C)(O)C1Cc2c(ccc3cc(-c4ccc(F)cc4)c(=O)oc23)O1 (stereo not drawn) |  |  |  | 21.3 | 23.5 | 
8 | CC(C)(O)C1Cc2c(ccc3cc(-c4ccccc4F)c(=O)oc23)O1 (stereo not drawn) | 4.49 | 4.40 | 85.2 | 36.5 | 37.2 | 
9 | CC(C)=CCc1c(OCC(=O)N2CCNCC2)ccc2ccc(=O)oc12 |  |  |  | 29.2 | 28.2 | 
10 | CC(C)=CCc1c(OCC(=O)Nc2ccc(N3CCOCC3)cc2)ccc2ccc(=O)oc12 |  |  |  | 39.5 | 13.2 | 
11 | CC(C)=CCc1c(OCC(=O)Nc2ccc(N3CCOCC3)cn2)ccc2ccc(=O)oc12 | 4.78 | 5.04 | 80.3 | 43.5 | 51.4 | 
12 | COc1cccc(-c2cc3ccc4c(c3oc2=O)CC(C(C)(C)O)O4)c1 (stereo not drawn) | 4.52 | 4.88 | 73.3 | 31 | 42.8 | 
13 | CC(C)=CCc1c(OCC(=O)Nc2ccc(N3CCNCC3)cc2)ccc2ccc(=O)oc12 |  |  |  | 22.5 | 8.4 | 
14 | CCN1CCN(C(=O)COc2ccc3ccc(=O)oc3c2CC=C(C)C)CC1 | 4.53 | 4.90 | 72.3 | 33.7 | 48 | 
15 | CC(C)=CCc1c(OCC(=O)Nc2ccc(N3CCCCC3)cn2)ccc2ccc(=O)oc12 |  |  |  | 32.7 | 16.8 | 
16 | CC(C)=CCc1c(OCC(=O)N2CCCCC2)ccc2ccc(=O)oc12 |  |  |  | 5.5 |  | 
17 | Cc1ccc(-c2cc3ccc4c(c3oc2=O)CC(C(C)(C)O)O4)cc1 (stereo not drawn) |  |  |  | 18.2 |  | 
18 | CC(=O)N[C@@H](CS)C(=O)O [ACETYLCYSTEINE] |  |  |  |  |  | Activity (SH-SY5Y [7]): 37.1%; Activity (SH-SY5Y [8]): 84.3%
19 | CC(C)=CCc1c(OC(=O)NC2CCCCC2)ccc2ccc(=O)oc12 |  |  |  | 13 |  | 
20 | COc1ccc2c(c1)c(CC(=O)O)c(C)n2C(=O)c1ccc(Cl)cc1 [INDOMETHACIN] |  |  | 53.2 |  |  | 
21 | CC(C)(O)C1Cc2c(ccc3cc(-c4cccc(F)c4)c(=O)oc23)O1 (stereo not drawn) | 4.12 | 4.72 | 106.2 | 29 | 41.2 | 
22 | CC(C)=CCc1c(OCC(=O)Nc2ccc(N3CCNCC3)cn2)ccc2ccc(=O)oc12 |  |  |  | 44.5 | 49.4 | 
23 | CC(C)(O)C1Cc2c(ccc3cc(-c4ccccc4)c(=O)oc23)O1 (stereo not drawn) |  |  |  | 19.7 | 23.2 | 
24 | COc1ccc2ccc(=O)oc2c1CC=C(C)C [OSTHOLE] | 4.48 | 4.58 | 85.6 |  | 28.6 | Activity (SH-SY5Y [9]): 37.1%; Activity (SH-SY5Y [6]): inactive
25 | CC(C)=CCc1c(OCC(=O)N2CCCC2)ccc2ccc(=O)oc12 | 4.17 | 4.82 | 75.4 | 28 | 43.6 | 
